# Measurements taken from the M2OR odorant receptor database.
# Substitutions are numbered along the chain they refer to.
# How the values were obtained:
# Details in all cases: stereoisomer not certain
# OR9Q1 (Homo sapiens) = target: T1, OR9Q1 (Homo sapiens) (UniProt Q8NGQ5)
# T1 sequence (whole entry): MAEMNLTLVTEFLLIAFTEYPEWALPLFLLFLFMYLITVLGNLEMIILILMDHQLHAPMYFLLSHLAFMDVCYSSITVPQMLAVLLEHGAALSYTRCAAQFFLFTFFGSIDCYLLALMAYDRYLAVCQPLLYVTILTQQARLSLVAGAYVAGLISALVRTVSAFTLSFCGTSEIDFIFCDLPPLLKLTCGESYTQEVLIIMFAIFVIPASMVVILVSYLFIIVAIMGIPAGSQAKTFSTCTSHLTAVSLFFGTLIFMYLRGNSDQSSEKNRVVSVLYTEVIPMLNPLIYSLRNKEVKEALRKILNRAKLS
# Method in brief: (§1)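 Assay methods differ from source to source, frequently being transient luciferase assays in mammalian cell lines. For each receptor–molecule pair, the label responsive (active) applies when the original authors judged the measured signal statistically different from baseline, and non-responsive (inactive) applies otherwise.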
# OR9Q2 (Homo sapiens) = target: T2, OR9Q2 (Homo sapiens) (UniProt Q8NGE9)
# T2 sequence (whole entry): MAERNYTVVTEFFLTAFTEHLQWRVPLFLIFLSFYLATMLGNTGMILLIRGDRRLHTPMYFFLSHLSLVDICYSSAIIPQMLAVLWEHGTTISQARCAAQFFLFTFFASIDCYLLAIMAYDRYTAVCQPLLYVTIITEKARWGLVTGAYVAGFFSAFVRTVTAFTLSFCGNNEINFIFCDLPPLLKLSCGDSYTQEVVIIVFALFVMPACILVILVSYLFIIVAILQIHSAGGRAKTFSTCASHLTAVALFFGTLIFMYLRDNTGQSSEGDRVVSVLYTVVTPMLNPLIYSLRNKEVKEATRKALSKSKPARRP
# Method in brief: as §1
# Or5an6 (Mus musculus) = target: T3, Or5an6 (Mus musculus) (UniProt Q8VFV4)
# T3 sequence (whole entry): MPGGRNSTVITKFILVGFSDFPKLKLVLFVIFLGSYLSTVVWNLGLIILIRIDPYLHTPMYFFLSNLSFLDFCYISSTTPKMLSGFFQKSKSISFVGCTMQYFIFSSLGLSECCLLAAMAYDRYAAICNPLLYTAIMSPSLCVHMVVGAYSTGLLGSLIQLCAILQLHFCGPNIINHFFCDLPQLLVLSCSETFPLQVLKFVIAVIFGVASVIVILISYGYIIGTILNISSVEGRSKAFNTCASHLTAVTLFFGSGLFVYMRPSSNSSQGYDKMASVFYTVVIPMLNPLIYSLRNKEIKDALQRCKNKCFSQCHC
# Method in brief: as §1
# OR9Q1 A83T = test system: T4, OR9Q1 A83T
# T4 sequence (whole entry): T1 sequence (whole entry) with A83T
# Method in brief: as §1
# OR9Q2 C179R = test system: T5, OR9Q2 C179R
# T5 sequence (whole entry): T2 sequence (whole entry) with C179R
# Method in brief: as §1
# Or10j5 (Mus musculus) = target: T6, Or10j5 (Mus musculus) (UniProt Q62007)
# T6 sequence (whole entry): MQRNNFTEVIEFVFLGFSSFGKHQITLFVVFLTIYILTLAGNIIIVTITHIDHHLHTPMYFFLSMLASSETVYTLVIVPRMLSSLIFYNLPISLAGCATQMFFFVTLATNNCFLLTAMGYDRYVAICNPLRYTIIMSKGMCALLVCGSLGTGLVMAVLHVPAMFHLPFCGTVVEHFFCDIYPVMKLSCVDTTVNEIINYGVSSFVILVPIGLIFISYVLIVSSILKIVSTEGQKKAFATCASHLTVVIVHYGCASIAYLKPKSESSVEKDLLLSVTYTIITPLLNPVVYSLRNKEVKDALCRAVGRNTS
# Method in brief: as §1
# Or1m1 (Mus musculus) = target: T7, Or1m1 (Mus musculus) (UniProt Q8VFM9)
# T7 sequence (whole entry): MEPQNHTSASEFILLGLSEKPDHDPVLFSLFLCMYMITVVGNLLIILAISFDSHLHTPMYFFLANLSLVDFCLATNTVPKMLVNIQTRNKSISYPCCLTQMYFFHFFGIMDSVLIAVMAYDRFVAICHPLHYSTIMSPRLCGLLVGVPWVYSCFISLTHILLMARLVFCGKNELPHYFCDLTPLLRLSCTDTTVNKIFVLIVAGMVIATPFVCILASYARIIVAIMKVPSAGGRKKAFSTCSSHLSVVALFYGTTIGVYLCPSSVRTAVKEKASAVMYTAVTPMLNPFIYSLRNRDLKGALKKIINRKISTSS
# Method in brief: as §1
# Or5ar1 (Mus musculus) = target: T8, Or5ar1 (Mus musculus) (UniProt Q8VGS3)
# T8 sequence (whole entry): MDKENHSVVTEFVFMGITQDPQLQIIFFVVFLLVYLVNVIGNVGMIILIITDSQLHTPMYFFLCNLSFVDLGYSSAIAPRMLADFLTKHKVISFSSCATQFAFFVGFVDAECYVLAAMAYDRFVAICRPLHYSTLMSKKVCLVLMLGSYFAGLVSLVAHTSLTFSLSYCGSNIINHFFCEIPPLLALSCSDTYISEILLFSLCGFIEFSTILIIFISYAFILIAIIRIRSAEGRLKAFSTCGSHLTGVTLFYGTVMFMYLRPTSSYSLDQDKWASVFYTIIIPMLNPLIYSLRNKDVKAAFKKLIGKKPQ
# Method in brief: as §1
# Or2c1 (Mus musculus) = target: T9, Or2c1 (Mus musculus) (UniProt P23275)
# T9 sequence (whole entry): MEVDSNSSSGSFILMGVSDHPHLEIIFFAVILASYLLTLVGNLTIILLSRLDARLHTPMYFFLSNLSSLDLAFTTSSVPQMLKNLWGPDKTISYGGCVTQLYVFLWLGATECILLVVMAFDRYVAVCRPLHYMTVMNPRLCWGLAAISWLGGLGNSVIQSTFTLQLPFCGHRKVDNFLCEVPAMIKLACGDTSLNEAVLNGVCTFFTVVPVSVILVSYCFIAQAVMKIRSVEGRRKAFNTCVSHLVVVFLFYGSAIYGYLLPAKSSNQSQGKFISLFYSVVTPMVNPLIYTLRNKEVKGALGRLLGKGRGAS
# Method in brief: as §1
# Or5k16 (Mus musculus) = target: T10, Or5k16 (Mus musculus) (UniProt Q7TS48)
# T10 sequence (whole entry): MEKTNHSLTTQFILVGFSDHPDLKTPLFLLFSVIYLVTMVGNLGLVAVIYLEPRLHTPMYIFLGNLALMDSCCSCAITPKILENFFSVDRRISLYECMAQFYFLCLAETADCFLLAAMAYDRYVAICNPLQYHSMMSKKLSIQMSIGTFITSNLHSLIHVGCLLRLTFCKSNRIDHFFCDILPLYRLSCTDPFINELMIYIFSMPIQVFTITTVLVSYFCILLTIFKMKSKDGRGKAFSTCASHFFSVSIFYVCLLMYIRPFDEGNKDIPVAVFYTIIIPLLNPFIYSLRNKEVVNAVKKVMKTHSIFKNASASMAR
# Method in brief: as §1
smiles,measurement,setting,value
CC(CO)CS (stereo not given),odorant receptor agonist call,OR9Q1 (Homo sapiens),inactive
same,odorant receptor agonist call,OR9Q2 (Homo sapiens),inactive
CC1CCCCCCCCCCCCC(=O)C1 (stereo not given),odorant receptor agonist call,OR9Q1 (Homo sapiens),inactive
same,odorant receptor agonist call,OR9Q2 (Homo sapiens),inactive
same,odorant receptor agonist call,Or5an6 (Mus musculus),active
CCCC(S)CCOC(C)=O (stereo not given),odorant receptor agonist call,OR9Q1 (Homo sapiens),inactive
same,odorant receptor agonist call,OR9Q1 A83T,inactive
same,odorant receptor agonist call,OR9Q2 (Homo sapiens),inactive
same,odorant receptor agonist call,OR9Q2 C179R,inactive
O=C(O)CCCCBr,odorant receptor agonist call,Or10j5 (Mus musculus),inactive
CCCCCC(S)C(C)CO (stereo not given),odorant receptor agonist call,OR9Q1 (Homo sapiens),inactive
same,odorant receptor agonist call,OR9Q2 (Homo sapiens),inactive
O=C(O)CCCCCCCCCCBr,odorant receptor agonist call,Or10j5 (Mus musculus),inactive
O=C(O)CCCBr,odorant receptor agonist call,Or10j5 (Mus musculus),inactive
CCCCCCCCCCCC(=O)O,odorant receptor agonist call,Or10j5 (Mus musculus),inactive
CCCCCCCCCCCC=O,odorant receptor agonist call,Or10j5 (Mus musculus),inactive
CCC(S)C(C)CO (stereo not given),odorant receptor agonist call,OR9Q1 (Homo sapiens),inactive
same,odorant receptor agonist call,OR9Q2 (Homo sapiens),inactive
CCCCCCCCCCC(=O)O,odorant receptor agonist call,Or10j5 (Mus musculus),inactive
O=C([O-])CCCCCCC(=O)[O-].[H+].[H+],odorant receptor agonist call,Or10j5 (Mus musculus),inactive
same,odorant receptor agonist call,Or1m1 (Mus musculus),inactive
same,odorant receptor agonist call,Or5ar1 (Mus musculus),inactive
O=C([O-])CCCCC(=O)[O-].[H+].[H+],odorant receptor agonist call,Or10j5 (Mus musculus),inactive
CCCCCCO,odorant receptor agonist call,Or10j5 (Mus musculus),inactive
same,odorant receptor agonist call,Or1m1 (Mus musculus),inactive
same,odorant receptor agonist call,Or2c1 (Mus musculus),inactive
same,odorant receptor agonist call,Or5ar1 (Mus musculus),inactive
CC1=NC(C)C(C)S1 (stereo not given),odorant receptor agonist call,OR9Q1 (Homo sapiens),inactive
same,odorant receptor agonist call,OR9Q1 A83T,inactive
same,odorant receptor agonist call,OR9Q2 (Homo sapiens),inactive
same,odorant receptor agonist call,OR9Q2 C179R,inactive
same,odorant receptor agonist call,Or5k16 (Mus musculus),active
O=C(O)CCCCCCCCCC(=O)O,odorant receptor agonist call,Or10j5 (Mus musculus),inactive
CCCCOC(=O)CCC,odorant receptor agonist call,Or10j5 (Mus musculus),inactive
CCC1OC(=O)C(O)=C1C (stereo not given),odorant receptor agonist call,OR9Q1 (Homo sapiens),inactive
same,odorant receptor agonist call,OR9Q1 A83T,inactive
same,odorant receptor agonist call,OR9Q2 (Homo sapiens),inactive
same,odorant receptor agonist call,OR9Q2 C179R,inactive
CCC1OC(C)=C(O)C1=O (stereo not given),odorant receptor agonist call,OR9Q1 (Homo sapiens),inactive
same,odorant receptor agonist call,OR9Q1 A83T,inactive
same,odorant receptor agonist call,OR9Q2 (Homo sapiens),inactive
same,odorant receptor agonist call,OR9Q2 C179R,inactive
CCCCCCC=CCCC=O,odorant receptor agonist call,OR9Q1 (Homo sapiens),inactive
same,odorant receptor agonist call,OR9Q1 A83T,inactive
same,odorant receptor agonist call,OR9Q2 (Homo sapiens),inactive
same,odorant receptor agonist call,OR9Q2 C179R,inactive
CCCCCCCCCCCO,odorant receptor agonist call,Or10j5 (Mus musculus),inactive
same,odorant receptor agonist call,Or1m1 (Mus musculus),inactive
same,odorant receptor agonist call,Or5ar1 (Mus musculus),inactive
CC1=C(O)C(=O)C(C)O1 (stereo not given),odorant receptor agonist call,OR9Q1 (Homo sapiens),inactive
same,odorant receptor agonist call,OR9Q1 A83T,inactive
same,odorant receptor agonist call,OR9Q2 (Homo sapiens),inactive
same,odorant receptor agonist call,OR9Q2 C179R,inactive
CC(=O)c1c(C)c([N+](=O)[O-])c(C(C)(C)C)c([N+](=O)[O-])c1C,odorant receptor agonist call,OR9Q1 (Homo sapiens),inactive
same,odorant receptor agonist call,OR9Q2 (Homo sapiens),inactive
same,odorant receptor agonist call,Or5an6 (Mus musculus),active
CCCCCC(=O)C(C)C(C)=O (stereo not given),odorant receptor agonist call,OR9Q1 (Homo sapiens),inactive
same,odorant receptor agonist call,OR9Q2 (Homo sapiens),inactive
CCCCCCCCCC(=O)[O-].[H+],odorant receptor agonist call,Or10j5 (Mus musculus),inactive
same,odorant receptor agonist call,Or1m1 (Mus musculus),inactive
same,odorant receptor agonist call,Or2c1 (Mus musculus),active
same,odorant receptor agonist call,Or5ar1 (Mus musculus),inactive
O=C(O)CCCCCCCCCBr,odorant receptor agonist call,Or10j5 (Mus musculus),inactive
CCCCC=O,odorant receptor agonist call,Or10j5 (Mus musculus),inactive
same,odorant receptor agonist call,Or1m1 (Mus musculus),inactive
same,odorant receptor agonist call,Or5ar1 (Mus musculus),inactive
Cc1cnc(C)c(C)n1,odorant receptor agonist call,OR9Q1 (Homo sapiens),inactive
same,odorant receptor agonist call,OR9Q1 A83T,inactive
same,odorant receptor agonist call,OR9Q2 (Homo sapiens),inactive
same,odorant receptor agonist call,OR9Q2 C179R,inactive
same,odorant receptor agonist call,Or5k16 (Mus musculus),inactive
CCCCC(=O)O,odorant receptor agonist call,Or10j5 (Mus musculus),inactive
same,odorant receptor agonist call,Or1m1 (Mus musculus),inactive
same,odorant receptor agonist call,Or2c1 (Mus musculus),inactive
same,odorant receptor agonist call,Or5ar1 (Mus musculus),inactive
CCCCCCCCCO,odorant receptor agonist call,Or10j5 (Mus musculus),inactive
same,odorant receptor agonist call,Or1m1 (Mus musculus),inactive
same,odorant receptor agonist call,Or2c1 (Mus musculus),inactive
same,odorant receptor agonist call,Or5ar1 (Mus musculus),inactive
O=C(O)CCCCCCCCCCCBr,odorant receptor agonist call,Or10j5 (Mus musculus),inactive
CC(C)=CCCC(C)=CCO,odorant receptor agonist call,Or10j5 (Mus musculus),inactive
same,odorant receptor agonist call,Or1m1 (Mus musculus),inactive
same,odorant receptor agonist call,Or2c1 (Mus musculus),inactive
same,odorant receptor agonist call,Or5ar1 (Mus musculus),inactive
CCCCC(S)C(C)CO (stereo not given),odorant receptor agonist call,OR9Q1 (Homo sapiens),inactive
same,odorant receptor agonist call,OR9Q2 (Homo sapiens),inactive
CCCCCCCO,odorant receptor agonist call,Or10j5 (Mus musculus),inactive
same,odorant receptor agonist call,Or1m1 (Mus musculus),inactive
same,odorant receptor agonist call,Or2c1 (Mus musculus),inactive
same,odorant receptor agonist call,Or5ar1 (Mus musculus),inactive
